# T cruzi growth-1 – blocks T. cruzi growth in NIH3T3 culture. T. cruzi beta-gal in NIH3T3, GalScreen luminescence, 90 h. inhibition, % at 8.34 µM. AID 624255. actives 5.9% (n = 77,000);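 active = mean inhibition above about 93%, with at least 55% of replicates each passing it, limit read from the data, passing the limit was not always enough; inconclusive = only one of those two conditions holds; inactive = neither condition holds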
# IDH1 mut inh – inhibitors of human IDH1 R132H; IDH1 R132H reductase, diaphorase/resazurin fluorescence, 60 min; inhibition, % at 10 µM; actives 0.18% (n = 70,000); in the data active = inhibition above about 34%; inconclusive = no clear call, values can overlap the other calls; inactive = below about 11%;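 also: 0% = DMSO and 100% = no enzyme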
# Target sequence (O75874 whole entry R132H): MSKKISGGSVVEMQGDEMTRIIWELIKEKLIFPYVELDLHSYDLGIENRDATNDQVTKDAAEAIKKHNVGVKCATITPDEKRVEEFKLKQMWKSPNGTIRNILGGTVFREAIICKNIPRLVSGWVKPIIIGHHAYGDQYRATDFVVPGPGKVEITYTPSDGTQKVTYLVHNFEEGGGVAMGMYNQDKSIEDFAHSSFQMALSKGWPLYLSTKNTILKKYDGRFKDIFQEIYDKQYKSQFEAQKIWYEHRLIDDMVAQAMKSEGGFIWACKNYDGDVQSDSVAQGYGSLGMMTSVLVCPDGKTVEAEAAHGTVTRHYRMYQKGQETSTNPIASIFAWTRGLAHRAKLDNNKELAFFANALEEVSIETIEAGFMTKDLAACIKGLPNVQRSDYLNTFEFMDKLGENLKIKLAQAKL
# KDM4C inh – inhibitors of human demethylase GASC-1 KDM4C | Q9H3R0 | actives 0.15% (n = 96,000) | GST-KDM4C 2-372, H3K9me3 peptide, LANCE TR-FRET | AID 720574 | inhibition, % at 12.5 µM;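 active = mean replicate inhibition above about 25%, with at least 55% of replicates also reaching it, limit read from the data, passing the limit was not always enough; inconclusive = only one of those two conditions met; inactive = neither condition met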
#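 material = GST-tagged GASC-1 (JMJD2C) catalytic fragment, aa 2-372 | amount = enzyme final amount 10 nM | medium = HEPES buffer, pH 7.5, plus ascorbate | also added = H3K9me3 peptide substrate, Fe(II), 2-oxoglutarate | dosing = single dose | times = 30 min demethylation and 1 h detection at room temperature | detection = LANCE TR-FRET | read-out basis = Fall in 671/618 emission ratio as inhibition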
# T cruzi growth-2 – blocks T. cruzi growth in NIH3T3 host cells. AID 651739. shares compounds with T cruzi growth-1. actives 72% (n = 5,600). inhibition, % at 8.35 µM. T. cruzi beta-gal in NIH3T3, GalScreen luminescence, 90 h;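 active = mean replicate inhibition above about 95% and at least 55% of replicates individually reaching it, limit read from the data; inconclusive = only one of the two criteria is met; inactive = neither criterion is met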
# T cruzi growth-3 – inhibitors of T. cruzi proliferation | shares compounds with T cruzi growth-1 | AID 651740 | T. cruzi beta-gal in NIH3T3, GalScreen luminescence, 90 h | inhibition, % at 2.09 µM | actives 21% (n = 5,600);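 active = mean inhibition above about 95%, with at least 55% of replicates also reaching it, limit read from the data; inconclusive = meets just one of the two conditions; inactive = meets neither condition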;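 also: plate controls were neutral control median for no effect and positive control median for full effect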
# 3T3 cytotox – kills mouse NIH/3T3 fibroblasts | actives 14% (n = 5,600) | cytotoxicity (signal decrease), % at 8.35 µM | shares compounds with T cruzi growth-1 | NIH/3T3 viability, CellTiter-Glo ATP luminescence, 90 h | AID 651742;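 active = mean signal decrease across replicates above about 35% based on untreated-well scatter, with enough replicates individually passing, limit read from the data; inconclusive = no rule stated though some were filed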;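 also: 0% = median of neutral control wells and 100% = median of positive control wells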
# NIH3T3 tox 2 – cytotoxicity in mouse NIH/3T3 fibroblasts | actives 56% (n = 5,600) | inhibition, % at 24.9 µM | NIH/3T3 viability, CellTiter-Glo ATP luminescence, 90 h | shares compounds with T cruzi growth-1;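 active = mean loss of cell viability signal at or above a set limit, and enough replicates individually reaching it; inconclusive = meets only the mean limit or only the replicate share; inactive = meets neither condition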;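 also: 0% = median of neutral control wells and 100% = median of positive control wells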
# The depositor's hits bear a star; ? = inconclusive; . = no result shown. Only a selection was taken, and hits are over-represented in it overall.
SMILES,T cruzi growth-1,IDH1 mut inh,KDM4C inh,T cruzi growth-2,T cruzi growth-3,3T3 cytotox,NIH3T3 tox 2
Cc1ccccc1S(=O)(=O)N(C)C[C@@H]1OCc2ccccc2-c2c(n(C)c3ccccc23)C(=O)N([C@@H](C)CO)C[C@@H]1C,83,-2,-2,.,.,.,.
N#CCCN(CC1COc2ccccc2O1)C(=O)c1ccccc1 (stereo not given),.,1,.,.,.,.,.
C[C@@H]1CCCCO[C@H](CN(C)S(=O)(=O)c2ccc(F)cc2)[C@@H](C)CN([C@@H](C)CO)C(=O)c2cc(NS(=O)(=O)c3ccc(F)cc3)ccc2O1,111*,0,-1,103*,62,-4,19
Cc1ccc(S(=O)(=O)N(C)C[C@@H]2OCCCC[C@H](C)Oc3ccc(NC(=O)Nc4ccc(F)cc4)cc3C(=O)N([C@H](C)CO)C[C@@H]2C)cc1,109*,-1,0,97*,107*,3,41*
O=C(Nc1sc2c(c1C(=O)NCC1CCCO1)CCC2)c1sc2ccccc2c1Cl (stereo not given),.,0,.,.,.,.,.
Cn1c(SCC(=O)N2CCc3ccccc32)nnc1-c1ccc(NC(=O)c2ccc(F)cc2)cc1,.,0,.,.,.,.,.
C[C@H](CO)N1C[C@H](C)[C@@H](CN(C)C(=O)Nc2ccc(C(F)(F)F)cc2)OCCCC[C@H](C)Oc2ccc(NC(=O)Nc3ccccc3)cc2C1=O,.,.,0,.,.,.,.
C[C@@H]1CN([C@@H](C)CO)S(=O)(=O)c2ccc(Br)cc2O[C@H]1CN(C)S(=O)(=O)c1ccc(F)cc1,100*,-3,-1,106*,45,23,78*
O=C(C[C@H]1CC[C@H](NC(=O)Nc2ccccc2)[C@H](CO)O1)NCc1ccccn1,-56,0,0,.,.,.,.
Cc1nnc(SCC(=O)Nc2ccc(I)cc2C)s1,.,0,.,.,.,.,.
N#C[C@@H]1[C@@H](c2ccc(C3=CCCCC3)cc2)[C@@H](CO)N1C(=O)NC1CCCC1,.,.,2,.,.,.,.
Cc1ccc(S(=O)(=O)NC(C)C(=O)Nc2ccc(I)cc2)cc1 (stereo not given),.,0,.,.,.,.,.
CC(C)(C)OC(=O)NC1(/C=N/NC(=O)CCCCCC(=O)NO)CCCC1,.,0,.,.,.,.,.
Nc1cc(=O)[nH]c(SCC(=O)N2CCN(c3ccccc3)CC2)n1,.,-1,.,.,.,.,.
C[C@@H]1CN([C@@H](C)CO)S(=O)(=O)c2ccc(C#CC(C)(C)O)cc2O[C@H]1CN(C)Cc1ccncc1,100*,2,0,100*,76,12,56*
COC(=O)c1ccc(NC(=O)CSc2nnc(-c3ccccc3)n2-c2ccccc2)cc1,.,0,.,.,.,.,.
CC(C)C(=O)Nc1ccc(C(=O)NCc2ccco2)cc1,.,1,.,.,.,.,.
CN1C(=O)c2cc(NC(=O)c3cccc(F)c3)ccc2OC[C@H]2O[C@@H](CC(=O)NC3CCC3)CC[C@@H]21,.,.,0,.,.,.,.
C[C@@H]1CN([C@@H](C)CO)C(=O)c2cccc(NS(=O)(=O)c3ccc(Cl)cc3)c2O[C@@H]1CN(C)Cc1ccc(Oc2ccccc2)cc1,96,2,-2,.,.,.,.
C[C@@H]1CN([C@H](C)CO)C(=O)c2cccc(NC(=O)c3nc4ccccc4s3)c2O[C@H]1CN(C)Cc1ccc(C(F)(F)F)cc1,96,.,-1,.,.,.,.
Cc1cccc(-c2ccc([C@H]3[C@H](CO)N4CCCCN(S(=O)(=O)c5cccc(C)c5)C[C@@H]34)cc2)c1,98*,.,0,91,101*,115*,106*
CS(=O)(=O)N(CC(=O)Nc1ccc(Br)cc1F)c1ccccc1Cl,.,1,.,.,.,.,.
C[C@H]1CN([C@@H](C)CO)S(=O)(=O)c2ccc(C#CC3CC3)cc2O[C@H]1CN(C)Cc1ccc(F)cc1,.,1,2,.,.,.,.
CCCNC(=O)C[C@@H]1CC[C@@H]2[C@H](COC[C@@H](O)CN2Cc2ccccc2F)O1,111*,.,0,31,-14,-16,0
CC(=O)N(C)C[C@H]1Oc2cc(C#CC3CCCC3)ccc2S(=O)(=O)N([C@H](C)CO)C[C@H]1C,102*,.,0,96*,84,-2,62*
O=C1/C(=C/c2ccc(N3CCOCC3)cc2)CCC1C1CCCC1 (stereo not given),.,0,.,.,.,.,.
Cc1noc(C)c1S(=O)(=O)N(C)C[C@@H]1OCCCC[C@@H](C)Oc2ccc(NC(=O)Nc3ccccc3)cc2C(=O)N([C@H](C)CO)C[C@H]1C,.,2,0,.,.,.,.

# Bioassay records as filed in PubChem.
